We go through ten compounds from paper PMC2904523 (Journal of medicinal chemistry, 2010).

SMILES strings stand for the structures. A value given as a limit tells only on which side of the number the result lay.

The test system of data set [1] is RT of HIV-1DH012 (lysate). As to the kind of experiment: RT enzymatic inhibition. Particulars: RT from HIV-1DH012 lysate; Figure 3; average of three assays. It is filed as biochemical. The gist of the method:
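Reverse transcriptase came from a lysate of HIV-1DH012, a primary viral isolate. Enzyme activity was measured at various test compound concentrations with a commercial colorimetric HIV-1 RT kit, following the manufacturer's protocol. Each value is the average of three independent assays.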

Data set [2] concerns HIV-1 IIIB. As to the kind of experiment: HIV growth inhibition assay in H9 lymphocytes. Conditions: for selectivity ratio at 6 days: human, SI (selective index) = CC50/EC50, HIV-1 IIIB in H9 cells; for EC50 (concentration that causes 50% inhibition of HIV-1 IIIB replication): HIV-1 IIIB in H9 cells, Panacos, average of three independent assays.

With `Cc1cc(C#N)cc(C)c1Oc1cc(Nc2ccc(C#N)cc2)c(N)cc1[N+](=O)[O-]` [Compound 37, 5-(4″-Cyano-2″,6″-dimethylphenoxy)-N^1-(4′-cyanophenyl)-4-nitrobenzene-1,2-diamine], in data set [1], the RT inhibition activity entry is “potently inhibited RT activity”.
Same read-out and setting: to `Cc1cc(C#N)cc(C)c1Oc1nc(Nc2ccc(C#N)cc2)nc(N)c1Br` [Compound 4, etravirine, reference compound] belongs “potently inhibited RT activity”.
In the case of `Cc1cc(Br)cc(C)c1Oc1cc(Nc2ccc(C#N)cc2)c(N)cc1[N+](=O)[O-]` [Compound 36, 5-(4″-Bromo-2″,6″-dimethylphenoxy)-N^1-(4′-cyanophenyl)-4-nitrobenzene-1,2-diamine], the selectivity ratio at 6 days in data set [2] is more than 2800.
With `Cc1cc(Br)cc(C)c1Oc1cc(Nc2ccc(C#N)cc2)c(N)cc1N` [Compound 32, 5-(4″-Bromo-2″,6″-dimethylphenoxy)-N^1-(4′-cyanophenyl)benzene-1,2,4-triamine], the “EC50 (concentration that causes 50% inhibition of HIV-1 IIIB replication)” value in data set [2] is reported as “sub-micromolar level”.
For `Cc1cccc(C)c1Oc1cc(Nc2ccc(C#N)cc2)c([N+](=O)[O-])cc1[N+](=O)[O-]` [Compound 20, N-(4′-Cyanophenyl)-5-(2″,6″-dimethylphenoxy)-2,4-dinitroaniline], in data set [2], the “EC50 (concentration that causes 50% inhibition of HIV-1 IIIB replication)” value was “sub-micromolar level” and the selectivity ratio at 6 days lay in the range of 113 to 313.
For `Cc1cc(C)c(Oc2cc(Nc3ccc(C#N)cc3)c([N+](=O)[O-])cc2[N+](=O)[O-])c(C)c1` [Compound 22, N-(4′-Cyanophenyl)-2,4-dinitro-5-(2″,4″,6″-trimethylphenoxy)aniline] the same measures were “sub-micromolar level” and 113 to 313.
In the case of `Cc1cc(C#N)cc(C)c1Oc1cc(Nc2ccc(C#N)cc2)c(N)cc1N` [Compound 34, 5-(4″-Cyano-2″,6″-dimethylphenoxy)-N^1-(4′-cyanophenyl)benzene-1,2,4-triamine], in data set [1], the RT inhibition activity entry is on record as “potently inhibited RT activity”.
As for `Cc1cc(Br)cc(C)c1Oc1cc(Nc2ccc(C#N)cc2)c([N+](=O)[O-])cc1[N+](=O)[O-]` [Compound 19, 5-(4″-Bromo-2″,6″-dimethylphenoxy)-N-(4′-cyanophenyl)-2,4-dinitrsoaniline], the “EC50 (concentration that causes 50% inhibition of HIV-1 IIIB replication)” value in data set [2] was “sub-micromolar level”.
Regarding `Cc1cc(Br)cc(C)c1Oc1ccc([N+](=O)[O-])c(Nc2ccc(C#N)cc2)c1` [Compound 24, 5-(4″-Bromo-2″,6″-dimethylphenoxy)-N-(4′-cyanophenyl)-2-nitroaniline], in data set [2], the “EC50 (concentration that causes 50% inhibition of HIV-1 IIIB replication)” value is reported as “sub-micromolar level” and the selectivity ratio at 6 days lay in the range of 113 to 313.
As for `Cc1cc(C#N)cc(C)c1Oc1ccc([N+](=O)[O-])c(Nc2ccc(C#N)cc2)c1` [Compound 26, 5-(4″-Cyano-2″,6″-dimethylphenoxy)-N-(4′-cyanophenyl)-2-nitroaniline], the “EC50 (concentration that causes 50% inhibition of HIV-1 IIIB replication)” value in data set [2] is “sub-micromolar level”.
